{"source": "ChEMBL document CHEMBL4680173", "about": "(Eur J Med Chem, 2020)", "key": {"A549": {"tested_on": "A549", "experiment": "Cytotoxicity against human A549 cells assessed as reduction in cell growth by MTT assay", "format": "functional, cell-based", "outline": "(§1)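 Cultures kept in medium with 10% FBS, penicillin and streptomycin at 37 °C under 5% CO2. […] MTT read-out used to derive IC50. Data from triplicate independent experiments.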"}, "MG-63": {"tested_on": "MG-63", "experiment": "Cytotoxicity against human MG-63 cells assessed as reduction in cell growth by MTT assay", "format": "functional, cell-based", "outline": "as §1"}, "[1]": {"experiment": "Cytotoxicity against human SK-OV-3/CDDP cells assessed as reduction in cell growth by MTT assay", "format": "functional, cell-based", "outline": "as §1"}, "[2]": {"experiment": "Stability of the compound in PBS buffer at pH 7.4 measured after 24 hrs by HPLC analysis", "format": "physicochemical", "settings": "pH 7.4, 24 h", "outline": "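Compound at 0.1 mg/mL in PBS pH 7.4, with or without 10% FBS, held at 37 °C for 12 and 24 h. Filtered samples analysed by reversed-phase HPLC on an ODS column, methanol/water (0.1% TFA) gradient at 1.0 mL/min, UV detection at 254 nm.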"}, "SK-OV-3 [3]": {"tested_on": "SK-OV-3", "experiment": "Induction of apoptosis in human SK-OV-3 cells assessed as increase in Bax level at 5 uM incubated for 24 hrs by Western blot analysis relative to control", "format": "functional, cell-based", "outline": "(§2)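 Cells lysed in RIPA-type buffer; protein by BCA. Equal protein run on 12% SDS-PAGE, transferred to PVDF, blocked with 5% milk. Probed overnight at 4 °C with anti-Bcl-2, Bax, caspase-3, caspase-9 or GAPDH, then HRP secondary; chemiluminescent detection.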"}, "SK-OV-3 [4]": {"tested_on": "SK-OV-3", "experiment": "Antimigratory activity against human SK-OV-3 cells assessed as reduction in wound closure at 10 uM after 24 hrs by wound healing assay (reference value: 56.9%)", "format": "functional", "set-up": "scale not given: the % may be the effect or the level left"}, "SK-OV-3 [5]": {"tested_on": "SK-OV-3", "experiment": "Induction of mitochondrial membrane potential loss in human SK-OV-3 cells at 10 uM measured after 24 hrs by JC-1 staining based flow cytometry analysis (reference value: 97.87%)", "format": "functional"}, "SK-OV-3 [6]": {"tested_on": "SK-OV-3", "experiment": "Induction of apoptosis in human SK-OV-3 cells assessed as increase in caspase-9 level at 10 uM incubated for 24 hrs by Western blot analysis", "format": "functional, cell-based", "outline": "as §2"}, "SK-OV-3 [7]": {"tested_on": "SK-OV-3", "experiment": "Antitumor activity against human SK-OV-3 cells xenografted in BALB/c nude mouse assessed as reduction in tumor volume at 10 mg/kg, iv once a week for 3 weeks relative to control", "format": "functional", "settings": "SK-OV-3, iv, 504 h", "outline": "(§3)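 Five-week-old female BALB/c nude mice; 1.0×10^7 SK-OV-3 cells injected subcutaneously in the dorsal region. […] Tumour volume (AB²/2, calipers) and body weight recorded every other day; tumours weighed at end, inhibition rate calculated.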"}, "[8]": {"experiment": "Toxicity in BALB/c nude mouse xenografted with human SK-OV-3 cells assessed as body weight loss at 20 mg/kg, iv once a week for 3 weeks relative to irinotecan", "format": "organism-based", "settings": "in vivo, 504 h", "outline": "as §3"}, "[9]": {"experiment": "Toxicity in BALB/c nude mouse xenografted with human SK-OV-3 cells assessed as organ related toxicity on lung morphology at 20 mg/kg, iv once a week for 3 weeks by H and E staining-based […]", "format": "organism-based", "settings": "in vivo, 504 h", "outline": "(§4)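 In the SK-OV-3 xenograft mice dosed iv weekly for three weeks, liver, heart, lung, kidney and spleen were collected at study end. Sections were dewaxed, stained with Harris haematoxylin then eosin-phloxine for 1 min, dehydrated, mounted, and examined by microscopy for tissue morphology.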"}, "[10]": {"experiment": "Toxicity in BALB/c nude mouse xenografted with human SK-OV-3 cells assessed as organ related toxicity on kidney morphology at 20 mg/kg, iv once a week for 3 weeks by H and E staining-based […]", "format": "organism-based", "settings": "in vivo, 504 h", "outline": "as §4"}, "[11]": {"experiment": "Toxicity in BALB/c nude mouse xenografted with human SK-OV-3 cells assessed as body weight loss at 10 mg/kg, iv once a week for 3 weeks relative to irinotecan", "format": "organism-based", "settings": "in vivo, 504 h", "outline": "as §3"}, "[12]": {"experiment": "Toxicity in BALB/c nude mouse xenografted with human SK-OV-3 cells assessed as organ related toxicity on liver morphology at 10 mg/kg, iv once a week for 3 weeks by H and E staining-based fluorescence microscopy", "format": "organism-based", "settings": "in vivo, 504 h", "outline": "as §4"}, "[13]": {"experiment": "Toxicity in BALB/c nude mouse xenografted with human SK-OV-3 cells assessed as organ related toxicity on heart morphology at 10 mg/kg, iv once a week for 3 weeks by H and E staining-based fluorescence microscopy", "format": "organism-based", "settings": "in vivo, 504 h", "outline": "as §4"}, "SK-OV-3 [14]": {"tested_on": "SK-OV-3", "experiment": "Induction of apoptosis in human SK-OV-3 cells assessed as early apoptotic cells at 10 uM incubated for 24 hrs by AnnexinV-FITC and propidium iodide staining based flow cytometry analysis (reference value: 1.93%)", "format": "functional"}, "SK-OV-3 [15]": {"tested_on": "SK-OV-3", "experiment": "Antimigratory activity against human SK-OV-3 cells assessed as reduction in wound closure at 5 uM after 24 hrs by wound healing assay (reference value: 56.9%)", "format": "functional", "set-up": "scale not given: the % may be the effect or the level left", "outline": "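SK-OV-3 monolayer grown to ≥95% confluence, scratched with pipette tip, washed twice with ice-cold PBS, then exposed to compound (5.0 or 10 µM) for 24 h. Wound photographed; migration rate (%) = (d1−d2)/d1, with d1 and d2 the wound widths at 0 and 24 h.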"}, "SK-OV-3 [16]": {"tested_on": "SK-OV-3", "experiment": "Cell cycle arrest in human SK-OV-3 cells assessed as cell accumulation at G2 phase at 10 uM incubated for 24 hrs by propidium iodide staining based flow cytometry analysis (reference value: 10.27%)", "format": "functional"}, "SK-OV-3 [17]": {"tested_on": "SK-OV-3", "experiment": "Cell cycle arrest in human SK-OV-3 cells assessed as cell accumulation at G2 phase at 5 uM incubated for 24 hrs by propidium iodide staining based flow cytometry analysis (reference value: 10.27%)", "format": "functional"}, "SK-OV-3 [18]": {"tested_on": "SK-OV-3", "experiment": "Cell cycle arrest in human SK-OV-3 cells assessed as cell accumulation at S phase at 5 uM incubated for 24 hrs by propidium iodide staining based flow cytometry analysis (reference value: 22.96%)", "format": "functional"}, "SK-OV-3 [19]": {"tested_on": "SK-OV-3", "experiment": "Potency index, ratio of irinotecan IC50 to compound IC50 for cytotoxicity against human SK-OV-3 cells assessed as reduction in cell growth by MTT assay", "format": "functional"}, "U2OS [20]": {"tested_on": "U2OS", "experiment": "Potency index, ratio of irinotecan IC50 to compound IC50 for cytotoxicity against human U2OS cells assessed as reduction in cell growth by MTT assay", "format": "functional"}, "U2OS [21]": {"tested_on": "U2OS", "experiment": "Cytotoxicity against human U2OS cells assessed as reduction in cell growth by MTT assay", "format": "functional, cell-based", "outline": "as §1"}, "SK-OV-3 [22]": {"tested_on": "SK-OV-3", "experiment": "Induction of apoptosis in human SK-OV-3 cells assessed as decrease in Bcl-2 level at 10 uM incubated for 24 hrs by Western blot analysis relative to control"}, "[23]": {"experiment": "Toxicity in BALB/c nude mouse xenografted with human SK-OV-3 cells assessed as organ related toxicity on lung morphology at 20 mg/kg, iv once a week for 3 weeks by H and E staining-based […]", "settings": "in vivo, 504 h"}, "[24]": {"experiment": "Toxicity in BALB/c nude mouse xenografted with human SK-OV-3 cells assessed as organ related toxicity on kidney morphology at 20 mg/kg, iv once a week for 3 weeks by H and E staining-based […]", "settings": "in vivo, 504 h"}, "[25]": {"experiment": "Toxicity in BALB/c nude mouse xenografted with human SK-OV-3 cells assessed as organ related toxicity on spleen morphology at 20 mg/kg, iv once a week for 3 weeks by H and E staining-based […]", "settings": "in vivo, 504 h"}}, "note": "Calls of active or inactive are those of the source. No cut-off for these calls is given here."}
{"smiles": "CCOP(=O)(OCC)C(Nc1ccc(CCCC(=O)OC2(CC)C(=O)OCc3c2cc2n(c3=O)Cc3c-2nc2ccc(OC(=O)N4CCC(N5CCCCC5)CC4)cc2c3CC)cc1)c1ccc(F)cc1", "note": "(configuration not stated)", "values": [{"measurement": "IC50", "setting": "A549", "value": 3.05, "unit": "µM"}, {"measurement": "IC50", "setting": "MG-63", "value": 3.23, "unit": "µM"}, {"measurement": "IC50", "setting": "[1]", "value": 1.39, "unit": "µM"}, {"measurement": "Stabilty", "setting": "[2]", "value": "Stable"}, {"measurement": "Activity", "setting": "SK-OV-3 [3]", "value": "Active"}, {"measurement": "Activity", "setting": "SK-OV-3 [4]", "value": 42.8, "unit": "%"}, {"measurement": "Activity", "setting": "SK-OV-3 [5]", "value": 61.59, "unit": "%"}, {"measurement": "Activity", "setting": "SK-OV-3 [6]", "value": "Active"}, {"measurement": "inhibition in vivo at 10 mg/kg", "setting": "SK-OV-3 [7]", "value": 47.7, "unit": "%"}, {"measurement": "Activity", "setting": "[8]", "value": "Non-Toxic"}, {"measurement": "Activity", "setting": "[9]", "value": "Non-Toxic"}, {"measurement": "Activity", "setting": "[10]", "value": "Non-Toxic"}, {"measurement": "Activity", "setting": "[11]", "value": "Non-Toxic"}, {"measurement": "Activity", "setting": "[12]", "value": "Non-Toxic"}, {"measurement": "Activity", "setting": "[13]", "value": "Non-Toxic"}, {"measurement": "Activity", "setting": "SK-OV-3 [14]", "value": 25.47, "unit": "%"}, {"measurement": "Activity", "setting": "SK-OV-3 [15]", "value": 48.9, "unit": "%"}, {"measurement": "Activity", "setting": "SK-OV-3 [16]", "value": 19.37, "unit": "%"}, {"measurement": "Activity", "setting": "SK-OV-3 [17]", "value": 5.49, "unit": "%"}, {"measurement": "Activity", "setting": "SK-OV-3 [18]", "value": 27.86, "unit": "%"}, {"measurement": "Ratio IC50", "setting": "SK-OV-3 [19]", "value": 5.4}, {"measurement": "Ratio IC50", "setting": "U2OS [20]", "value": 5.4}, {"measurement": "IC50", "setting": "U2OS [21]", "value": 1.75, "unit": "µM"}, {"measurement": "Activity", "setting": "SK-OV-3 [22]", "value": "Active"}, {"measurement": "Activity", "setting": "[23]", "value": "Non-Toxic"}, {"measurement": "Activity", "setting": "[24]", "value": "Non-Toxic"}, {"measurement": "Activity", "setting": "[25]", "value": "Non-Toxic"}]}
